Assay results gathered from unrelated publications.
Compare with care: the assays were run in different laboratories.
Target: Ephrin type-A receptor 4 (EPHA4, Homo sapiens, UniProt P54764)

`Cc1cnc(NC2CCOCC2)nc1-n1cnc(C(=O)NC(CN)c2cc(F)cc(Cl)c2)c1` (stereo not shown) has a remaining activity of 104% (enzyme activity, inhibitor, radiometric; 1 µM).
For `CCCCN(CCCC)C(=O)CN1C[C@@H](c2cc(OC)c3c(c2)OCO3)[C@H](C(=O)O)[C@H]1CC(C)(C)CCC`, the remaining binding was 95.7% (cell-free assay, competition with immobilised ligand; 1 µM).
For `CNC(=O)c1cc(Oc2ccc(NC(=O)Nc3ccc(Cl)c(C(F)(F)F)c3)cc2)ccn1`, the inhibition was 7% (enzyme activity, inhibitor; 0.3 µM).
The inhibition of `COc1cc2ncnc(Nc3ccc(Oc4ccccc4)c(C)c3C)c2cc1OC` is reported as 10% (enzyme activity, inhibitor; 1 µM).
The remaining activity of `COc1cc(Nc2cnc(C#N)c(O[C@H](C)CN(C)C)n2)ncc1-c1cnn(C)c1` is reported as 73% (enzyme activity, inhibitor, radiometric; 1 µM).
The remaining activity of `Cn1c(=O)n(-c2ccc(C(C)(C)C#N)cc2)c2c3cc(-c4cnc5ccccc5c4)ccc3ncc21` is reported as 105% (enzyme activity, inhibitor; 10 µM).
`Cc1ccc(C(=O)Nc2ccc(CN3CCN(C)CC3)c(C(F)(F)F)c2)cc1C#Cc1cnc2cccnn12` has a remaining signal of 22% (cell-free assay; 23.5 nM).
`CC(C)(O)[C@H]1CC[C@H](Nc2ccc3ncc(-c4cccc(C(F)(F)F)c4)n3n2)CC1` has a remaining activity of 98.8% (enzyme activity, inhibitor; 1 µM).
`Oc1cccc(-c2nc(N3CCOCC3)c3oc4ncccc4c3n2)c1` gave a remaining activity of 103% (enzyme activity, inhibitor; 10 µM).
`O=C(NCCCC1CCCCC1)c1ccc(CNC(=O)c2cnn(-c3ccccc3)c2C(F)(F)F)cc1` has a remaining binding of 70% (cell-free assay, competition with immobilised ligand; 0.1 µM).
`N#CCCc1ccc2c(c1)-c1[nH]c3ccc([N+](=O)[O-])cc3c1CC(=O)N2` gave a remaining signal of 85.2% (cell-free assay; 0.5 µM).
`COc1ccc2cc(OCC3(C(=O)O)CN(C(=O)c4ccc(F)cc4)C3)ccc2c1` gave a remaining binding of 100% (cell-free assay, competition with immobilised ligand; 1 µM).
`COc1cc(Cl)c(C(=O)N[C@@H](CN[C@H]2CC[C@@H](N)CC2)Cc2ccc(C#N)cc2)cc1-c1ccc(CN[C@H](C)c2ccc(C)cc2)o1` has a remaining activity of 99% (enzyme activity, inhibitor; 1 µM).
The remaining activity of `CC(C)(C)c1nc(-c2cccc(NS(=O)(=O)c3c(F)cccc3F)c2F)c(-c2ccnc(N)n2)s1` is reported as 97% (enzyme activity, inhibitor, radiometric; 1 µM).
`CC/C(=N\NC(=O)NCc1cccc(O)c1)c1ccc(O)c(C)c1O` gave an inhibition of 0.3% (enzyme activity, inhibitor; 0.1 µM).
For `CCS(=O)(=O)c1cc2cc(C[C@](O)(CC(C)(C)c3ccc(F)cc3C(N)=O)C(F)(F)F)[nH]c2cn1`, the remaining binding was 100% (cell-free assay, competition with immobilised ligand; 1 µM).
`Cc1sc(C(=O)NC2COC2)cc1-n1cc(NC(=O)Nc2c(F)cccc2Cl)cn1` gave a remaining activity of 116% (enzyme activity, inhibitor; 10 µM).
For `CS(=O)(=O)N1CCCC(NC(=O)[C@H](CCC2CCCCC2)NC(=O)c2ccc(CNC(=O)c3cnc4ccccn34)cc2)C1` (stereo partly shown), the remaining binding was 98% (cell-free assay, competition with immobilised ligand; 0.1 µM).
`Cc1ccc(Nc2nccc(N(C)c3ccc4c(C)n(C)nc4c3)n2)cc1S(N)(=O)=O` gave an inhibition of 3% (enzyme activity, inhibitor; 0.3 µM).
The remaining binding of `CS(=O)(=O)N1CCCC(NC(=O)[C@H](CCC2CCCCC2)NC(=O)c2ccc(CNc3ncnc4c3nnn4-c3ccccc3)cc2)C1` (stereo partly shown) is reported as 76% (cell-free assay, competition with immobilised ligand; 0.1 µM).
`Cc1cc(NC(=O)c2cccc3cc(-c4cccc5[nH]nc(N)c45)ccc23)ccc1F` has an activity vs control of 73% (enzyme activity, inhibitor; 0.1 µM).
For `Nc1c(C(=O)NCc2ccc(C(=O)NCCCC3CCCCC3)cc2)cnn1-c1ccccc1`, the remaining binding was 100% (cell-free assay, competition with immobilised ligand; 0.1 µM).
For `CCCOc1ccc(OC)c(F)c1C(=O)c1ccc(C(=O)N[C@@H]2CNC[C@H]2NC(=O)c2ccc3[nH]ncc3c2)cc1`, the remaining activity was 82% (enzyme activity, inhibitor; 10 µM).
`C[C@@H](c1cccc(C#N)c1)n1cc(Cl)cc(C(N)=O)c1=N` has a remaining binding of 90% (cell-free assay, competition with immobilised ligand; 1 µM).
With `CCN(CC)CCNC(=O)c1c(C)[nH]c(/C=C2\C(=O)Nc3ccc(F)cc32)c1C` the inhibition was 1% (enzyme activity, inhibitor; 0.3 µM).
